Results on 17 molecules are retold here after publication PMC10870986 (Indian Journal of Endocrinology and Metabolism, 2023).

Data set [1] is described as follows: Hyperprolactinemia in patients referred to a tertiary care hospital. Format: in vivo, human. The settings on record: for drug-induced hyperprolactinemia with prolactin levels less than 100 ng/ml: number of cases / drug-induced hyperprolactinemia with prolactin levels greater than 100 ng/ml: number of cases: 11 drug-induced cases among 58.
Data set [2] is described as follows: Etiological profile of hyperprolactinemia, Endocrine OPD. Format: in vivo, human. The settings on record: 50 subjects with hyperprolactinemia; use of drugs 56% of etiologies; Domperidone with and without PPI.
Data set [3] is classed as in vivo, human.
Data set [4] in a line: Case: hypomagnesemia. Format: in vivo, human. The following applies: single child, Tab. MgO 200mg TID.
Data set [5] in a line: Case: Chiari Frommel syndrome treated with bromocriptine. Format: in vivo, human. The settings on record: single patient, 2.5mg for one month.
A short description of data set [6]: Case: ACTH and prolactin co-secreting pituitary adenoma treated with cabergoline. The following applies: single patient. Format: in vivo, human.
Data set [7] in a line: Giant prolactinoma case series, response to cabergoline. The class given is in vivo, human. The following applies: follow-up MRI in 17 patients. The method, boiled down:
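Patients with giant prolactinoma all received cabergoline, dose range 0.5-7 mg/week, over a mean follow-up of 11.78 ± 14.89 months. Tumour shrinkage was judged against the baseline maximum tumour dimension on follow-up MRI, which was available for 17 patients.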

Data set [8] can be described thus: Case: cabozantinib for metastatic MTC. The class given is in vivo, human. The following applies: single patient.
The conditions of data set [9]: ref not given, cited from earlier work.
A short description of data set [10]: Case: diazoxide in Prader-Willi Syndrome. The settings on record: child with PWS. The class given is in vivo, human.
Data set [11] is classed as in vivo, human. The method, boiled down:
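Observational study of 167 diabetic outpatients seen January–June 2023. All had HbA1c, FPG and PPG uncontrolled on two or three oral hypoglycaemic agents and were unwilling to start insulin. Imeglimin was added as the third or fourth agent, and FPG, PPG, HbA1c and adverse effects were recorded afterwards.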
This is another data set of the same source.

A short description of data set [12]: Orlistat vs orlistat + resveratrol in overweight/obese subjects, 12 weeks. The class given is in vivo, human.
The format of data set [13] is in vivo, human. The following applies: orlistat 120 mg thrice daily, mean [SD].
Data set [14] can be described thus: Semaglutide in type 2 diabetes, cross sectional study. Format: in vivo, human. The following applies: Likert 5-point scale.
A short description of data set [15]: Case series: immune check point inhibitor induced endocrine dysfunction. The class given is in vivo, human. The following applies: series of ten patients with IRAE.
A short description of data set [16]: Case: nivolumab induced endocrine dysfunction. The settings on record: single patient, 240 mg fortnightly, after 10 cycles. The class given is in vivo, human.
A short description of data set [17]: Case: growth hormone therapy in short stature with Crohn's disease. The class given is in vivo, human. The following applies: single patient.
[18] abbreviates: fulminant hepatic failure, fatal.
[19] abbreviates: last Ketoconazole dose the night before surgery, isoflurane anaesthesia.
Where [20] appears, read: single patient on Ketoconazole 1200 mg/day and spironolactone 200 mg/day.

Some results are limits rather than exact numbers.

As for `O=c1[nH]c2ccccc2n1CCCN1CCC(n2c(=O)[nH]c3cc(Cl)ccc32)CC1` [Domperidone], the “drug-induced hyperprolactinemia with prolactin levels less than 100 ng/ml: number of cases” value in data set [1] came to 3 cases. Besides, the “Among the drugs causing hyperprolactinemia: share of cases” value in [2] is 53.57%.

With `CC(=O)N1CCN(c2ccc(OCC3COC(Cn4ccnc4)(c4ccc(Cl)cc4Cl)O3)cc2)CC1` (centres unmarked) [Ketoconazole], in data set [3] (setting [18]), the “ALT, 5th post operative day” value is 5053 U/L; the “AST, 5th post operative day” value is 7844 L⁻¹; the “GGT, 5th post operative day” value is 207 U/L; the “INR, 5th post operative day” value was > 11. In [3] (setting [18]), the “PT, 5th post operative day” value is > 120 s and the “aPTT, 5th post operative day” value is > 180 s. In data set [3] (setting [19]), the “ALT, 4th post operative day” value came to 433 U/L; the “AST, 4th post operative day” value stood at 370 U/L; the “GGT, 4th post operative day” value stood at 233 U/L. In addition, in [3] (setting [20]), the “ALT before the surgery” value turned out to be 30 IU/ml and the “AST before the surgery” value is given as 27 IU/ml.

In the case of `[O]=[Mg]` [MgO], the calcium on treatment in [4] came to 9.2 mg/dL. In addition, in data set [4] (at presentation 0.4mg/dl), the “Serum Magnesium on treatment” value stood at 1.2 mg/dL.

Regarding `Cc1cc2c(s1)Nc1ccccc1N=C2N1CCN(C)CC1` [Olanzapine], the “Among the drugs causing hyperprolactinemia: share of cases” value in data set [2] stood at 3.57%.

Regarding `Cc1nc2n(c(=O)c1CCN1CCC(c3noc4cc(F)ccc34)CC1)CCCC2` [Risperidone], in data set [1], the “drug-induced hyperprolactinemia with prolactin levels greater than 100 ng/ml: number of cases” value stood at 1 cases and the “drug-induced hyperprolactinemia with prolactin levels less than 100 ng/ml: number of cases” value came out at 1 cases. The “Among the drugs causing hyperprolactinemia: share of cases” value in data set [2] was 7.14%.

With `CN[C@H]1CC[C@@H](c2ccc(Cl)c(Cl)c2)c2ccccc21` [Sertraline], the “Among the drugs causing hyperprolactinemia: share of cases” value in data set [2] stood at 3.57%.

As to `CC(C)C[C@H]1C(=O)N2CCC[C@H]2[C@]2(O)O[C@](NC(=O)[C@@H]3C=C4c5cccc6[nH]c(Br)c(c56)C[C@H]4N(C)C3)(C(C)C)C(=O)N12` [bromocriptine], the effect on galactorrhea entry in [5] is “Milk secretion was slowed down”.

Consider `C=CCN1C[C@H](C(=O)N(CCCN(C)C)C(=O)NCC)C[C@@H]2c3cccc4[nH]cc(c34)C[C@H]21` [cabergoline], for which, in data set [6] (cabergoline 2mg/week), the “outcome at increased dose” value is given as “developed adrenal insufficiency”. Moreover, in [6] (on cabergoline 0.5mg/week, before dose increase), the Follow up prolactin is recorded as 15737 miu/l. The molecule also came in with a Stimulated cortisol in data set [6] (post 3 days of cabergoline 0.5mg/week) of 535 nmol/L. The molecule also registered an 8am cortisol in data set [6] (post 3 days of cabergoline 0.5mg/week, before 525nmol/l) of 132 nmol/L. Besides, the Prolactin in data set [6] (post 3 days of cabergoline 0.5mg/week, before 20982miu/l) was 9215 miu/l. Moreover, in data set [7] (2 patients), the “Tumor shrinkage <50%, share of patients” value is reported as 11.76% and the “disappearance of radiologically detectable tumor, share of patients” value was found to be 11.76%. The “Tumor shrinkage of >50% from the baseline, share of patients” value in [7] (13 patients) stood at 76.47%.

As to `COc1cc2nccc(Oc3ccc(NC(=O)C4(C(=O)Nc5ccc(F)cc5)CC4)cc3)c2cc1OC` [cabozantinib], in [8], the “response of metastatic MTC” value is “good response” and the tolerability result is listed as “stopped due to side effects”.

With `COc1cc(CNC(=O)CCCC/C=C/C(C)C)ccc1O` [capsaicin], in [9] (analysis on treatment intention, all pain measures), the “pain control, capsaicin lotion compared with placebo” value is “insignificant improvement in pain control”. Further, the “pain relief, topical capsaicin cream […], multicenter controlled trial” value in data set [9] (initial results, vs placebo) is “more relief of the pain associated with diabetic neuropathy than placebo”. Also, in data set [9] (may lead to withdrawal from the study), the “tolerability, capsaicin […] cream” value is “local skin irritation, which is often mild and transient”. For the same molecule, the “pain relief, capsaicin […] cream applied to the painful area” value in [9] (painful diabetic neuropathy) is “significant pain relief”. Further, the “pain relief, topical capsaicin […] for four to six weeks” value in data set [9] is reported as “either complete or significant relief”.

As for `CC1=NS(=O)(=O)c2cc(Cl)ccc2N1` [diazoxide], the tolerability result in data set [10] (3 mg/kg/d) is “well tolerated”. Besides, in data set [10] (3 mg/kg/d in two divided doses, after 3 weeks), the effect on hyperphagia entry is listed as “perceptible reduction in hyperphagia”.

As to `C[C@H]1N=C(N(C)C)N=C(N)N1` [imeglimin], in data set [11] (n=167), the “most common adverse effect” value is “gastrointestinal issues”. Also, the “HbA1c after imeglimin was added” value in [11] (n=167, add-on to two or three OHAs, baseline 9.1±1.8, p=0.004) is 7.2±1.2. Besides, the “FPG after imeglimin was added” value in data set [11] (n=167, add-on to two or three OHAs, baseline 176.61±45.75, p=0.013) was 108.05±24.79. Also, the “PPG after imeglimin was added” value in data set [11] (n=167, add-on to two or three OHAs, baseline 247.86±68.17, p=0.020) came to 156.49±38.53.

On to `CCN1CCC[C@H]1CNC(=O)c1cc(S(N)(=O)=O)ccc1OC` [levosulpiride], for which, in data set [1], the “drug-induced hyperprolactinemia with prolactin levels greater than 100 ng/ml: number of cases” value was determined as 5 cases and the “drug-induced hyperprolactinemia with prolactin levels less than 100 ng/ml: number of cases” value came out at 1 cases. Also, the “prolactin levels in drug-induced hyperprolactinemia” value in data set [1] (statement of the conclusion) was > 100 ng/mL.

On to `CCCCCCCCCCC[C@@H](C[C@@H]1OC(=O)[C@H]1CCCCCC)OC(=O)[C@H](CC(C)C)NC=O` [orlistat], for which, in data set [12], the “diarrhoea, number of patients” value is given as 7 patients. For the same molecule, the “weight loss, patients with diabetes with a BMI >=30” value in data set [12] (sub-group, p=0.045) was -1.04 kg. Besides, in [12] (sub-group, p=0.048), the “weight loss, patients with diabetes with steatosis” value was -0.44 kg. The “weight loss compared to baseline” value in data set [12] (thrice daily, 247 completers, mean body weight ~80 kg) is -2.92 kg. In addition, in data set [13] (patients with diabetes), the “mean weight loss after 2 months, group 2” value was 6.3 [4.9] %; the “mean weight loss after 4 months, group 2” value is 8.7 [4.7] %; the “mean weight loss after 6 months, group 2” value is 12.9 [2.4] %. In data set [13] (patients without diabetes), the “mean weight loss after 2 months, group 1” value is 7.1 [6.1] %; the “mean weight loss after 4 months, group 1” value was 14.6 [12.9] %; the “mean weight loss after 6 months, group 1” value was 16.1 [6.7] %. Besides, in data set [13] (prediabetic patients), the “mean weight loss after 2 months, group 3” value is 6 [2.6] %; the “mean weight loss after 4 months, group 3” value was 15.5 [15.4] %; the “mean weight loss after 6 months, group 3” value was 15.8 [6.2] %.

For `CC[C@H](C)[C@H](NC(=O)[C@H](Cc1ccccc1)NC(=O)[C@H](CCC(=O)O)NC(=O)[C@H](CCCCNC(=O)COCCOCCNC(=O)COCCOCCNC(=O)CC[C@H](NC(=O)CCCCCCCCCCCCCCCCC(=O)O)C(=O)O)NC(=O)[C@H](C)NC(=O)[C@H](C)NC(=O)[C@H](CCC(N)=O)NC(=O)CNC(=O)[C@H](CCC(=O)O)NC(=O)[C@H](CC(C)C)NC(=O)[C@H](Cc1ccc(O)cc1)NC(=O)[C@H](CO)NC(=O)[C@H](CO)NC(=O)[C@@H](NC(=O)[C@H](CC(=O)O)NC(=O)[C@H](CO)NC(=O)[C@@H](NC(=O)[C@H](Cc1ccccc1)NC(=O)[C@@H](NC(=O)CNC(=O)[C@H](CCC(=O)O)NC(=O)C(C)(C)NC(=O)[C@@H](N)Cc1cnc[nH]1)[C@@H](C)O)[C@@H](C)O)C(C)C)C(=O)N[C@@H](C)C(=O)N[C@@H](Cc1c[nH]c2ccccc12)C(=O)N[C@@H](CC(C)C)C(=O)N[C@H](C(=O)N[C@@H](CCCNC(=N)N)C(=O)NCC(=O)N[C@@H](CCCNC(=N)N)C(=O)NCC(=O)O)C(C)C` [semaglutide], in data set [14], the “patients rating strongly agree or agree for adverse event: diarrhoea” value was found to be 91.3%, the “patients rating strongly agree or agree for adverse event: loss of appetite” value was 87.4% and the “patients rating strongly agree or agree for adverse event: nausea” value is given as 93.5%.

In the case of nivolumab, in [15], the “patients with isolated thyroid dysfunction on the drug” value is recorded as “five”. Further, the “immune-related adverse events diagnosed” value in data set [16] is “checkpoint inhibitor induced diabetes mellitus (CPI-DM) and central adrenal insufficiency”.

In the case of “rHGH: recombinant growth hormone injection”, the catchup growth in [17] (0.18mg/kg/week, 6 months) was determined as 7 cm. The “growth thereafter at higher doses” value in data set [17] (0.3mg/kg/week, undiagnosed Crohn's disease) was “height remained static”.
